Experimental data as given in paper PMC2741613 (Journal of the American Chemical Society, 2009).

Legend:
PTP1B = molecular target: T1, PTP1B (Homo sapiens, UniProt P18031); experiment: PTP activity assay with pNPP, PTP1B; assay type: biochemical
T1 sequence (P18031 1-435): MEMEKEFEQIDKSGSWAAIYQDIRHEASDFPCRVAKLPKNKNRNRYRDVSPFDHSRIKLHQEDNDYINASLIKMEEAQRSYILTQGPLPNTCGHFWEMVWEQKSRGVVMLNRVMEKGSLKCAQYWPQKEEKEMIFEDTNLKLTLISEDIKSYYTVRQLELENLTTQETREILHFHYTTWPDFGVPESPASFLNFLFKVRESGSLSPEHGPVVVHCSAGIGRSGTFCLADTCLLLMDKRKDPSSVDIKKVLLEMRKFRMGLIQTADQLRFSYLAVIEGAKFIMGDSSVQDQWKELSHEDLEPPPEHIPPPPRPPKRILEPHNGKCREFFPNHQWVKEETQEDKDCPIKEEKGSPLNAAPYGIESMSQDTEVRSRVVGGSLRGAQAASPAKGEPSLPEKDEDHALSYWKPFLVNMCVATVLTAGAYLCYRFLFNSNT
Procedure, shortened: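 Reactions started by adding enzyme (2 nM final) to mixtures with varied pNPP and varied test compound. Rates fitted with an enzyme-kinetics model to give Ki and mode of inhibition.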

SHP2 = molecular target: T2, SHP2 (Homo sapiens, UniProt Q06124); experiment: PTP activity assay with pNPP, SHP2; assay type: biochemical
T2 sequence (Q06124 1-593): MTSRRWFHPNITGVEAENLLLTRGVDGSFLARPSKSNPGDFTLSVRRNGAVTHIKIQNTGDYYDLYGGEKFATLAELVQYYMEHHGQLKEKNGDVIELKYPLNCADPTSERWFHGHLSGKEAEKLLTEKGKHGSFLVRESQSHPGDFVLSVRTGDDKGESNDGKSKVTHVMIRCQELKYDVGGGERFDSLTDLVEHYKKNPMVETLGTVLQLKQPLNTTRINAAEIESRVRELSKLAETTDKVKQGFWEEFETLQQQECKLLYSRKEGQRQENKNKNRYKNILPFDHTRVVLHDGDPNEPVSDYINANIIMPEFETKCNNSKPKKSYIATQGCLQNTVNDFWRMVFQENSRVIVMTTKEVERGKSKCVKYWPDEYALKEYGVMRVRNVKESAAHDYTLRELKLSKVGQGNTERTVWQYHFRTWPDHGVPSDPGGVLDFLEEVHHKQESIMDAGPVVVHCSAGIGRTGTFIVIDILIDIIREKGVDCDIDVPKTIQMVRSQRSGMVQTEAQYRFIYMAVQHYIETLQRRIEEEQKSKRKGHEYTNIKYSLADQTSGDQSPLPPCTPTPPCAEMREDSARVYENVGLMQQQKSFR
Procedure, shortened: (§1)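 Reactions started by adding enzyme to mixtures with various pNPP and test-compound concentrations. Rates were fitted with an enzyme-kinetics model for Ki.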

FAP1 = FAP1 (Homo sapiens, UniProt Q12923); experiment: PTP activity assay with pNPP, FAP1; assay type: biochemical
Chain of FAP1 (Q12923 whole entry, species assumed): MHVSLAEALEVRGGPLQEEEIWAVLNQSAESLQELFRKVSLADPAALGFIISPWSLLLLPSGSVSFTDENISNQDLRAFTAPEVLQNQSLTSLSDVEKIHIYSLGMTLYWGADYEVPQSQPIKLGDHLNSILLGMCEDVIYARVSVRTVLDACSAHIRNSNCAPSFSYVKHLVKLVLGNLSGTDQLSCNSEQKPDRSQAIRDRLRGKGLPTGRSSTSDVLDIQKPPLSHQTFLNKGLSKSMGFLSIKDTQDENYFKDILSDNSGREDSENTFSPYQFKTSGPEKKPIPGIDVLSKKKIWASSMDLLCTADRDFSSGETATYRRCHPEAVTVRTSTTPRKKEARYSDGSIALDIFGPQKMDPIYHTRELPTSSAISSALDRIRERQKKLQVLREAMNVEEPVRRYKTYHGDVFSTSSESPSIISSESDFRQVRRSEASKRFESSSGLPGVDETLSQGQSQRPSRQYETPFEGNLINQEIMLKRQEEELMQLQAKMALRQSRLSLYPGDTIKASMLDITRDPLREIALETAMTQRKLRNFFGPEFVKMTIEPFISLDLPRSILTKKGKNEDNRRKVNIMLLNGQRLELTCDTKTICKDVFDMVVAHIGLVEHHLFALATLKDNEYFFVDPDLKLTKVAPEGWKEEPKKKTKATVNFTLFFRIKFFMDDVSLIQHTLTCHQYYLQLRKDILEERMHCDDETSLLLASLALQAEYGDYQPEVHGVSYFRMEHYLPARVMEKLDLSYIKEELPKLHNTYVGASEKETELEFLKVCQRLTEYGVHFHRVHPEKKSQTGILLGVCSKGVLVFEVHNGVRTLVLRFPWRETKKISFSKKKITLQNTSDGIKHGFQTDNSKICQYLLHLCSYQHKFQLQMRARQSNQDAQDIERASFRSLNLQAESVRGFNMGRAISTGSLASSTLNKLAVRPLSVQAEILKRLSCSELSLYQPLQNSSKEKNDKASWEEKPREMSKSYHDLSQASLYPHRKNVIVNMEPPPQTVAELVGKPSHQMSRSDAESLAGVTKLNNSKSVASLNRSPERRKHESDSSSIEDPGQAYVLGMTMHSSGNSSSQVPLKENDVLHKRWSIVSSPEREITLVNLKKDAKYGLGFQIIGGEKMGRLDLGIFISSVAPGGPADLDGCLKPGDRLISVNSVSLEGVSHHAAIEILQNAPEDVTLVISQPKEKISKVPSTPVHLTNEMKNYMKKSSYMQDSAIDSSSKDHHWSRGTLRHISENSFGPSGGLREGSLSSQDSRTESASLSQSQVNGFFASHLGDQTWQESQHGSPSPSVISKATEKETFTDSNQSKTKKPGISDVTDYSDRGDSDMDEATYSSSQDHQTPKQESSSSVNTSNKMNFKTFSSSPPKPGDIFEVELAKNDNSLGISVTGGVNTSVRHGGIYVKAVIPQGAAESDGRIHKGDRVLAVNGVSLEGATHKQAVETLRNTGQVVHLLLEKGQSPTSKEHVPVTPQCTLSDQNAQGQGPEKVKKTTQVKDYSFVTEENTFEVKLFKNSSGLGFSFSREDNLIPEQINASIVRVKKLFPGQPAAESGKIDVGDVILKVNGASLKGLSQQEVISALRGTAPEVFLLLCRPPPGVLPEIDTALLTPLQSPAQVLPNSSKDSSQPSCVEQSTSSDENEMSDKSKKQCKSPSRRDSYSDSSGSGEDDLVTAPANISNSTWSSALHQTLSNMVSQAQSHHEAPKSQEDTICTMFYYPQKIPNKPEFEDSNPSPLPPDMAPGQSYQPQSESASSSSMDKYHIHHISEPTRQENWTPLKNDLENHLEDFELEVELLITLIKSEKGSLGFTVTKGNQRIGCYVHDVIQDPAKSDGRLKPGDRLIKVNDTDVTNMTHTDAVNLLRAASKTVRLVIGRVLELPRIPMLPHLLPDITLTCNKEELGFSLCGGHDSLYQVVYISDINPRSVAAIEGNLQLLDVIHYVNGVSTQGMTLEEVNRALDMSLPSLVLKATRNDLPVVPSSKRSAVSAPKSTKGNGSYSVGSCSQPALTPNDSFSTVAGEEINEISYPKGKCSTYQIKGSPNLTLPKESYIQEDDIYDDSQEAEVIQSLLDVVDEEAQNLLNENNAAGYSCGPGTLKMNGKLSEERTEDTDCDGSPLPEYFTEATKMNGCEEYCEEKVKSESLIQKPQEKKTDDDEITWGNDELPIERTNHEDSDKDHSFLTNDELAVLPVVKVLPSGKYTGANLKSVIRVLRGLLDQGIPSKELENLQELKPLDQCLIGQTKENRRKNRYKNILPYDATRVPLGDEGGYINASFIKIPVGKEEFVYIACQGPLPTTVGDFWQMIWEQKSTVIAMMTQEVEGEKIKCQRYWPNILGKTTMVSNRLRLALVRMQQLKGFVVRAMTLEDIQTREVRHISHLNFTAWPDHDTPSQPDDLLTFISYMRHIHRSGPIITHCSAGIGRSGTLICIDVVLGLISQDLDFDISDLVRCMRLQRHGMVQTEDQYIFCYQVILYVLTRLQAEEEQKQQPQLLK
Procedure, shortened: as §1

PTP-Meg2 = molecular target: T3, PTP-Meg2 (Homo sapiens, UniProt P43378); experiment: PTP activity assay with pNPP, PTP-Meg2; assay type: biochemical
T3 sequence (P43378 1-593): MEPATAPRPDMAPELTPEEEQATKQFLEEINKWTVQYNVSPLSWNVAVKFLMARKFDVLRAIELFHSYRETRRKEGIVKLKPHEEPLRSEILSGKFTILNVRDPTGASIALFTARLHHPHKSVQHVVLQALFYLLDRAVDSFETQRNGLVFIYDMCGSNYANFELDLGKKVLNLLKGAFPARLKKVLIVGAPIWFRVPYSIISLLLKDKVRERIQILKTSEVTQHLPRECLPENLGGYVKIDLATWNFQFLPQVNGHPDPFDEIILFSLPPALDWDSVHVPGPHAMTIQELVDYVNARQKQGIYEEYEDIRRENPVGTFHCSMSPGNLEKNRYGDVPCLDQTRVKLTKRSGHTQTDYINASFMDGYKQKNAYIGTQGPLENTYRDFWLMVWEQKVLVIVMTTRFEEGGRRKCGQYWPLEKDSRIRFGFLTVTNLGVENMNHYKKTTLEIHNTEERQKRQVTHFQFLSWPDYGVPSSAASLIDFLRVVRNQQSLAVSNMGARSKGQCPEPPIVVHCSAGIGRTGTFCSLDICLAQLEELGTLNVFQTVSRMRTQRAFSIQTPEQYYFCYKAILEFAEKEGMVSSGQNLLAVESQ
Procedure, shortened: as §1

PTPα = PTPα (Homo sapiens, UniProt P18433); experiment: PTP activity assay with pNPP, PTPα; assay type: biochemical
Chain of PTPα (P18433 20-802): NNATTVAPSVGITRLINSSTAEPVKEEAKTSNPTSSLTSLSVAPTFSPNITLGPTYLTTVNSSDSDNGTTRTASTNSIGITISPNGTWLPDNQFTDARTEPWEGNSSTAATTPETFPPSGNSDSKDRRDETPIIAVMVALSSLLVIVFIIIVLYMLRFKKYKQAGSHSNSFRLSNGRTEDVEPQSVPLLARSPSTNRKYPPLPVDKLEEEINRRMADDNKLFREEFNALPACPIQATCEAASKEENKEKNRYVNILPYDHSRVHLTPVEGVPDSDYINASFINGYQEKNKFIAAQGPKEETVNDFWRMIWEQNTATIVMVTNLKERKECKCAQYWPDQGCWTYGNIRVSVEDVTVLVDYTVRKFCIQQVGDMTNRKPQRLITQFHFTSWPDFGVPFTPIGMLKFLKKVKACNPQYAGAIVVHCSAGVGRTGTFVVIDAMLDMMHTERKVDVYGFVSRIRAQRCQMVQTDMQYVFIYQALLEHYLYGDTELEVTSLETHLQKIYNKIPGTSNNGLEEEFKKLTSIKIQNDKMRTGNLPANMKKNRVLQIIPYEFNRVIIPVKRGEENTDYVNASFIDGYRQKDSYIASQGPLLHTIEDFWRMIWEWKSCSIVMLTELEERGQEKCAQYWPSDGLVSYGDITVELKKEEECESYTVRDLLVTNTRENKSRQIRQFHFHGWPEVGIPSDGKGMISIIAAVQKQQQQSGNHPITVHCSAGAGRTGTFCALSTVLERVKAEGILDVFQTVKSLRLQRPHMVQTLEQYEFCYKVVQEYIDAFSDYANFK
Procedure, shortened: as §1

LMWPTP = molecular target: T4, LMWPTP (Homo sapiens, UniProt P24666); experiment: PTP activity assay with pNPP, LMWPTP; assay type: biochemical
T4 sequence (P24666 1-158): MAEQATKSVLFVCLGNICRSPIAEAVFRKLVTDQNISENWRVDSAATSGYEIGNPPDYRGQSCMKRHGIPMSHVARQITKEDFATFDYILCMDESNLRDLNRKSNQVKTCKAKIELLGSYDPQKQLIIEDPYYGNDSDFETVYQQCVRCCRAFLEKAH
Procedure, shortened: as §1

[1] = system: tyrosine phosphorylation of EGFR in PTP1B−/− mouse embryo fibroblast cells; experiment: EGF-stimulated EGFR phosphorylation in cells; assay type: cell-based; conditions: 2 hr, then EGF 2 ng/ml 10 min, relative to DMSO
Procedure, shortened: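 PTP1B−/− mouse embryo fibroblasts were given test compound for 2 hr, then EGF 2 ng/mL for 10 min. Lysis in HEPES pH 7.4 buffer with pervanadate, fluoride and protease inhibitors, cleared at 15,000 rpm for 10 min, protein by BCA. EGFR immunoprecipitated from 1 mg lysate (4 °C, 2 h; protein A/G 2 h). SDS-PAGE, anti-pTyr immunoblot, ECL detection.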

[2] = system: pSrc416 in PTP1B−/− mouse embryo fibroblast cells; experiment: Src phosphorylation at Tyr416 in cells; assay type: cell-based; conditions: treated for two hours, various concentrations
Procedure, shortened: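 PTP1B−/− mouse embryo fibroblasts at 80% confluence were exposed to test compound for two hours, then lysed and cleared at 15,000 rpm for 10 min. 30 μg total protein run on SDS-PAGE and blotted to PVDF. Probed with anti-pSrc416, anti-pSrc527 and anti-Src antibodies, HRP-conjugated secondaries.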

## CCc1ccc(C(=O)NCCCC[C@H](NC(=O)[C@H](Cc2ccc(C(F)(F)P(=O)(O)O)cc2)NC(=O)[C@H](Cc2ccccc2)NC(=O)CO[C@H]2C[C@@H](C)CC[C@@H]2C(C)C)C(N)=O)cc1 [Compound 8]
PTP1B; PTP1B
  Ki: 0.034 ± 0.0028 µM
PTP1B; TC-PTP versus PTP1B
  selectivity for TC-PTP over PTP1B: 8 fold
SHP2
  Ki: > 1 µM
FAP1
  Ki: > 1 µM
PTP-Meg2
  Ki: > 1 µM
PTPα
  Ki: > 1 µM
LMWPTP
  Ki: > 1 µM
[1]; 5 nM
  increase in EGFR phosphorylation: ~2 fold
[1]; 50 nM
  increase in EGFR phosphorylation: 5.0 fold
[2]
  effect on pSrc416 phosphorylation: dose-dependent increase
